# High-throughput results (PubChem BioAssay)
# This is a sample that favours compounds with a hit; in the whole collection about 3.5% have one here.
# MrgX1 PAM: human MrgX1 positive allosteric modulation, primary screen; Q96LB2; MrgX1-HEK293, Fluo-4 calcium flux, FDSS; stronger effect = higher value; B-score at 10 µM; 310,000 compounds, 0.63% hits;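 active means plate-corrected calcium response at least 3 library SD above typical, normal starting fluorescence, not activating the receptor alone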;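 further: compound read alongside a low EC10 to EC30 dose of BAM8-22 agonist; peak minus trough fluorescence over baseline measured at the second addition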
# Target sequence (Q96LB2 whole entry, looked up): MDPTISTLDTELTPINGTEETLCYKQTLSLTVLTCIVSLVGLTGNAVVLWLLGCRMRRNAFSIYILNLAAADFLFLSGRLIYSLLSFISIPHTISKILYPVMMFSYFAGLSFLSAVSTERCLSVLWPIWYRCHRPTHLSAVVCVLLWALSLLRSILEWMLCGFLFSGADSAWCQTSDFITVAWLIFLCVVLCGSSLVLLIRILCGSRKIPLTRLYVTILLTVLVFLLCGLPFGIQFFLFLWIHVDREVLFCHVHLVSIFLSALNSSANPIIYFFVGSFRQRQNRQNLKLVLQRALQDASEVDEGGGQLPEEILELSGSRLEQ
# MrgX1 antagonist: blocks BAM8-22 activation of human MrgX1 receptor | AID 588676 | B-score at 10 µM | MRGX1-HEK293 calcium flux, Fluo-4, BAM8-22 antagonism; stronger effect = lower value | 310,000 compounds, 1.3% hits;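 active means calcium-response B-score plate-corrected more than 3 library SD below zero, starting fluorescence within 5 deviations, no agonist response on first addition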;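 further: peak minus trough fluorescence over baseline after final BAM8-22 challenge near maximal dose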
# RGS4 block: inhibitors of human RGS4 | 310,000 compounds, 0.45% hits | HEK293 M3R/RGS4 inducible, Fluo-4 calcium flux; stronger effect = higher value; triggered by carbachol at its EC20 | AID 463165 | P49798 | B-score at 10 µM;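 active means B-score, a plate-corrected calcium signal, over three deviations above library mean, with baseline fluorescence within five deviations of library mean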;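 further: RGS4 expression induced by doxycycline in cells with stable M3 receptor; B-score is computed from the integrated fluorescence ratio over baseline after carbachol; higher B-score means a larger calcium signal and so more RGS4 inhibition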
# Target sequence (P49798 whole entry, looked up): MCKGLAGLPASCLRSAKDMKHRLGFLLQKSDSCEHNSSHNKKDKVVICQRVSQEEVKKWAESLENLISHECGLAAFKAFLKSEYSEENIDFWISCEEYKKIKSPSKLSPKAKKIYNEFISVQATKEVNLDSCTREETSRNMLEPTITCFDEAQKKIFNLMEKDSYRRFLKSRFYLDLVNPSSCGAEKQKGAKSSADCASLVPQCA
# RGS4 act: potentiators or activators of RGS4. HEK293 M3R/inducible RGS4, carbachol calcium flux Fluo4; stronger effect = lower value. B-score at 10 µM. 310,000 compounds, 0.92% hits. AID 463111;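 active means B-score of the integrated calcium signal more than 4 SD below the library mean, with starting fluorescence not abnormally high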;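 further: negative B-score means reduced calcium response which marks RGS4 activation or potentiation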
#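 System – HEK293 FlpIn-TREx cells, stable M3R, doxycycline-inducible RGS4 · Reagent – ECmax carbachol challenge · Times – compound preincubation 20 min at room temperature before agonist · Technique – Fluo4 fluorescence kinetic imaging of calcium · Measure – B score of integrated Fluo4 ratio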
# MrgX1 agonist: activates human MrgX1 receptor signaling; 310,000 compounds, 0.44% hits; B-score at 10 µM; MrgX1-HEK293 cells, Fluo-4 calcium fluorescence, agonist mode; stronger effect = higher value; Q96LB2;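 active means calcium response B-score plate-corrected fluorescence ratio at least 3 library SD, with starting fluorescence B-score inside 5 SD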
#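 Assay system: MrgX1-expressing HEK293 cells / Amount: fifteen thousand cells per well / Doses: test compound in the initial addition of three / Timing: cells plated overnight, dye loaded 0.5 h 37 °C, 0.5 h room temperature / Technique: kinetic calcium dye fluorescence, Fluo-4 NW / Control set: positive and negative controls per plate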
# RGS4 activ val: confirmation of RGS4 activators. shares compounds with RGS4 act. AID 602282. 1,100 compounds, 89% hits. inhibition, % at 10 µM. HEK293 M3R/RGS4 inducible, carbachol calcium flux Fluo4;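 active means inhibition above 3 SD of the buffer control wells, cut at about 41% in these data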;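 further: signal is the integrated peak-minus-minimum Fluo4 fluorescence over baseline ratio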
# M3R Ca counter: RGS4 activator counter-screen hit in non-induced cells. shares compounds with RGS4 act. HEK293 M3R non-induced RGS4, Fluo4 calcium flux; after carbachol challenge at its EC90. inhibition, % at 10 µM. 1,100 compounds, 82% hits;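 active means inhibition exceeding 3 SD of buffer-only control wells, cut at about 26% in these data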;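 further: percent drop in integrated peak-minus-baseline over baseline Fluo4 ratio after carbachol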
# * marks the source's active call; other numbers are inactive results; i = inactive; · = no result shown.
SMILES,MrgX1 PAM,MrgX1 antagonist,RGS4 block,RGS4 act,MrgX1 agonist,RGS4 activ val,M3R Ca counter
Nc1cc(=O)[nH]c(SCC(=O)Nc2ccc(Oc3ccccc3)cc2)n1,i,i,i,-10.2*,i,0.0,0.0
CCN(CC)CCNC(=O)c1cc2c(=O)n(CC)c3ccccc3c2s1,i,i,i,-8.44*,i,54.0*,83.8*
CC(C)Cn1c(-c2ccc(F)cc2)n[nH]c1=S,i,i,i,-8.53*,i,61.5*,83.8*
CC(Oc1ccccc1)C(=O)NC1CCN(Cc2ccccc2)CC1 (stereo not drawn),i,i,i,-8.26*,i,80.0*,53.3*
Cc1nn(-c2ccccc2)c(Cl)c1C(=O)OCC(=O)NCCc1ccccc1,i,i,i,-7.96*,i,44.5*,0.0
CC(=O)Nc1ccc(OCCCNC(=O)c2c(-c3ccccc3)noc2C)cc1,i,i,i,-8.56*,i,0.0,0.0
c1ccc(COC(CN2CCCCCC2)CN2CCCCCC2)cc1,i,i,i,i,i,·,·
O=C(Cn1c(=O)c2cccn2c2cccnc21)N1CCN(c2ccc(Cl)cc2)CC1,i,i,i,i,i,·,·
Cc1cccc(CSc2nc3nc(C)cc(C)n3n2)c1,i,i,i,i,i,·,·
COc1ccc(C2CC(c3ccc(Br)cc3)=NN2C(=O)c2cccnc2)cc1 (stereo not drawn),i,i,i,i,i,·,·
COc1ccccc1CNC(=O)C1(NC(=O)Nc2ccc(C)cc2)CCCCC1,i,i,i,i,i,·,·
COc1ccc(CS(=O)(=O)c2nc(C)cc(C)c2S(C)(=O)=O)cc1,i,i,i,i,i,·,·
Cc1csc(NC(=O)c2sc3nc(-c4cccs4)ccc3c2N)n1,i,i,i,-8.94*,93.4*,88.0*,82.8*
N/C(Cc1ccc(Cl)c(Cl)c1)=N\OC(=O)c1cccs1,i,i,i,i,i,·,·
O=C(Nc1ccccc1OC(F)F)c1ccc(-n2cncn2)c([N+](=O)[O-])c1,i,i,i,i,i,·,·
Cc1ccc(-n2cc(-c3ccccc3)c3c(N4CCN(C)CC4)ncnc32)cc1,i,i,i,i,i,·,·
CN1CCN(c2nc3c(c(=O)n(C)c(=O)n3C)n2Cc2cccc3ccccc23)CC1,i,i,i,i,i,·,·
CCOc1ccc2oc(C(=O)N3CC(C)OC(C)C3)c(C)c2c1 (stereo not drawn),i,i,i,i,i,·,·
CC(C)NS(=O)(=O)c1ccc(CCC(=O)N2CCc3ccccc3C2)cc1,i,i,i,-7.54*,i,0.0,0.0
FC(F)(F)c1cccc(NCc2n[nH]c(=S)n2C2CCCCC2)c1,i,i,i,-8.38*,i,85.0*,51.8*
CN1CCN(C(=O)N2c3ccccc3C=Cc3ccccc32)CC1,i,i,i,-9.71*,i,94.0*,69.3*
COc1ccc(/C=C2\CCC/C(=C\C=N\N(C)C)C2=O)cc1,i,i,i,i,i,·,·
COc1cc(C=O)ccc1OCCOCCOc1ccc(Cl)cc1,i,i,i,i,i,·,·
O=C(NCc1ccc(-n2cccc2)cc1)c1cccc(F)c1,i,i,i,i,i,·,·
Cn1nc(C(F)(F)F)c2cc(NC(=O)OCc3ccc(F)cc3)sc21,i,i,i,-7.88*,i,74.5*,83.8*
SMILES,MrgX1 PAM,MrgX1 antagonist,RGS4 block,RGS4 act,MrgX1 agonist,RGS4 activ val,M3R Ca counter
CCC(C(=O)OCC(=O)Nc1cc(Cl)cc(Cl)c1)c1ccccc1 (stereo not drawn),i,i,i,-8.43*,i,73.5*,25.8*
NC(=S)Nc1cccc2cc3ccccc3cc12,i,i,i,i,i,·,·
COc1cccc(/C=C(\C#N)c2nc3ccccc3[nH]2)c1OCC(=O)O,i,i,i,i,i,·,·
c1ccc(Cn2c(CN3CCCC3)nc3ccccc32)cc1,i,i,i,-8.53*,i,0.0,83.8*
CC(=O)N1CCOc2ccc(S(=O)(=O)N3CCC(C(=O)Nc4ccc(C)cc4C)CC3)cc21,i,i,i,-8.63*,i,0.0,0.0
CCOc1ccc(S(=O)(=O)n2cnc3cc(C)c(C)cc32)cc1,i,i,i,-9.87*,i,93.5*,95.3*
CNC(=S)N/N=C1\C(=O)c2cccc3cccc1c23,i,i,i,-7.79*,i,0.0,0.0
CN(CC/C=C1/c2ccccc2CSc2ccccc21)CCCO,i,i,i,-9.46*,i,91.0*,64.8*
O=C(c1ccc2c(c1)OCO2)C1CCCN(Cc2c(F)ccc(F)c2F)C1 (stereo not drawn),i,i,i,-7.86*,i,92.5*,57.8*
COc1ccc(NC(=O)C(=O)NCC(=O)Nc2cc(OC)ccc2OC)cc1,i,i,i,i,i,·,·
Cn1cccc1/C=N\NC(=O)C1COc2ccccc2O1 (stereo not drawn),i,i,i,i,i,·,·
CC(CCc1ccccc1)NC(=O)CC(C)c1ccccc1 (stereo not drawn),i,i,i,i,i,·,·
CC1(C)CC(=O)C=C(NCc2cccc(C(F)(F)F)c2)C1,i,i,i,-8.73*,i,0.0,0.0
O=c1cnnc(SCc2ccc([N+](=O)[O-])cc2)[nH]1,i,i,i,i,i,·,·
CC(C)(C)c1[nH]nc2c1C(Cc1ccccc1)C(C#N)=C(N)O2 (stereo not drawn),i,-5.1*,i,-9.3*,i,92.0*,83.8*
O=C(CC1CCS(=O)(=O)C1)NC1CCCCC1 (stereo not drawn),i,i,i,-9.32*,i,0.0,0.0
O=[N+]([O-])c1cccnc1S(=O)(=O)c1ccccc1,i,i,i,i,i,·,·
CC(=O)/C(C(=N)N1CCN(C(c2ccccc2)c2ccccc2)CC1)=C(\C)O,i,i,i,-9.24*,i,81.0*,83.8*
O=C(NCC1CCN(c2ccc(S(=O)(=O)N3CCOCC3)cc2)CC1)c1ccc(Cl)cc1,i,i,i,-10.8*,i,92.5*,80.8*
